Measured values from different studies.
Compare with care: the assays were run in different laboratories.
Organism: Trypanosoma brucei
Read-out: parasite growth

Structure (SMILES)	method	strain	time	EC50 [µM]
O=C(N/N=C/c1ccc([N+](=O)[O-])o1)c1cn(Cc2ccccc2)c2ccc(Oc3ccccc3)cc2c1=O	resazurin		72 h	0.32
COc1cc(C)c(C#N)c(SCC(=O)c2ccccc2)n1	resazurin	RHODESIENSE		32.9
CCCCCC(=O)NC(Cc1ccc(N)cc1)C(=O)NC(Cc1ccc(N)cc1)C(=O)NC(CC(C)C)C(=O)C1(C)CO1 (stereo not drawn)	SYBR Green		72 h	< 0.5
Cc1ccc(Cn2cc(C(=O)N/N=C/c3ccc([N+](=O)[O-])o3)c(=O)c3cc(Cl)ccc32)cc1	resazurin		72 h	0.42
O=c1c(O[C@@H]2O[C@H](CO)[C@@H](O)[C@H](O)[C@H]2O)c(-c2ccc(O)c(O)c2)oc2cc(O)cc(O)c12	resazurin		48 h	> 20
N=C(N)c1ccc(OCCCCCOc2ccc(C(=N)N)cc2)cc1	SYBR Green	RHODESIENSE		0.027
COc1ccc2c(c1)c(=O)c(C(=O)NN)cn2Cc1ccc(C)cc1	resazurin		72 h	> 4
Cc1cc(C)c(C#N)c(SCC(=O)c2ccccc2O)n1	resazurin			> 64
CCCCCC(=O)NC(Cc1c[nH]c2ccccc12)C(=O)NC(Cc1c[nH]c2ccccc12)C(=O)NC(CC(C)C)C(=O)C1(C)CO1 (stereo not drawn)	SYBR Green		72 h	< 0.5
Cc1ccc(Cn2cc(C(=O)N/N=C/c3ccc([N+](=O)[O-])s3)c(=O)c3cc(Cl)c(Cl)cc32)cc1	resazurin		72 h	> 4
CC(=O)O[C@H]1C(=O)[C@@]2(C)[C@H]([C@H](OC(=O)c3ccccc3)[C@]3(O)C[C@H](OC(=O)[C@H](O)[C@@H](NC(=O)c4ccccc4)c4ccccc4)C(C)=C1C3(C)C)[C@]1(OC(C)=O)CO[C@@H]1C[C@@H]2O				0.0076
COc1cccc(C(=O)C[S+]([O-])c2nc(C)cc(C)c2C#N)c1 (stereo not drawn)	resazurin			25.4
